These results are taken from ChEMBL document CHEMBL1138352, “On the intractability of estrogen-related receptor alpha as a target for activation by small molecules” (J Med Chem, 2007).

Each structure is given as a SMILES string. The source made the active and inactive calls. The calls are words filed in the database; no cut-off is given here.

The target of assay [1] is T1, Estrogen-related receptor gamma (Homo sapiens) (UniProt P62508).
T1 sequence (whole entry): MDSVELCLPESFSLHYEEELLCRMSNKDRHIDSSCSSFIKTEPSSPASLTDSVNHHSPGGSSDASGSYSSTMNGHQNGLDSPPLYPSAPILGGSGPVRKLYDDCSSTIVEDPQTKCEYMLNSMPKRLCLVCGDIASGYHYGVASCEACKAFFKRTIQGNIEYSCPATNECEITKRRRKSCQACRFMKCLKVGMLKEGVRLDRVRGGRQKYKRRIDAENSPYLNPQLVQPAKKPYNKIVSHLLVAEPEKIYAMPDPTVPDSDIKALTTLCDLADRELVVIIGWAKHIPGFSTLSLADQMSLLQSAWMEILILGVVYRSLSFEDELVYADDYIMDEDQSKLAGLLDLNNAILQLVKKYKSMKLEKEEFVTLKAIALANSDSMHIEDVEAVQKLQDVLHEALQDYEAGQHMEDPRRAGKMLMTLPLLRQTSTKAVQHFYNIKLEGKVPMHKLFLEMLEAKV
In words: Effect on interaction between ERRgamma ligand binding domain and RIP140 by FRET assay.

Assay [2] addresses T2, Steroid hormone receptor ERR1 (Homo sapiens) (UniProt P11474).
T2 sequence (whole entry): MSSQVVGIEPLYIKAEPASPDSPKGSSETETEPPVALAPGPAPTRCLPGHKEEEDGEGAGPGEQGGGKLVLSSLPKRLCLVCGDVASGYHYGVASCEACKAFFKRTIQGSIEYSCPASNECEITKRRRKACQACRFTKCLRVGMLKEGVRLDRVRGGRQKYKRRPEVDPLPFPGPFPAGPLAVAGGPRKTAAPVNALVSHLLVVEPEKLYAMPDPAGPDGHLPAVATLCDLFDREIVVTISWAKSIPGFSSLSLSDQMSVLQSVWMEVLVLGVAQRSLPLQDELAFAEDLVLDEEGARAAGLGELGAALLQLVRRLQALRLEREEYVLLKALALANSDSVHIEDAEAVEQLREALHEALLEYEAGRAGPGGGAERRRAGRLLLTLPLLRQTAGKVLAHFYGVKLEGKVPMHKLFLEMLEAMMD
In words: Effect on interaction between ERRalpha ligand binding domain and RIP140 at 30 uM by FRET assay.

For assay [3], the target named is T2, Steroid hormone receptor ERR1 (Homo sapiens). As to the kind of experiment: Activity at human ERRalpha expressed in HeLa cells assessed as estrogen response element activation at 50 uM after 24 ro 30 hrs by luciferase reporter gene assay. The assay is classed as cell-based. In a few lines: (§1)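 HeLa cells were co-transfected with an expression vector for human ERRα (wild type, or the F272A point mutant for line 1) and a luciferase reporter driven by a triple repeat of an estrogen response element. Luciferase activity in compound-exposed cells was compared with vehicle-treated cells.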
In general terms: In a reporter assay the amount or activity of a reporter protein is the signal.

Assay [4] relates to HeLa. As to the kind of experiment: Activity at human ERRalpha F272A mutant expressed in HeLa cells assessed as estrogen response element activation at 10 uM after 24 to 30 hrs by luciferase reporter gene assay. The assay is classed as cell-based. The method, boiled down:
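HeLa cells transiently co-transfected with an expression vector for human ERRα (F272A point mutant) and a luciferase reporter carrying a triple repeat of the estrogen response element. Cells were exposed to compound, and luciferase activity was read relative to vehicle-treated cells.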

Assay [5] relates to HeLa. In words: Activity at human ERRalpha F272A mutant expressed in HeLa cells assessed as estrogen response element activation after 24 to 30 hrs by luciferase reporter gene assay. It is filed as cell-based. The method, boiled down: as §1

For `CCNC(=O)c1ccc(O)cc1`, the result in assay [1], in assay [2] and in assay [3] was inactive.
For `CNC(=O)c1ccc(O)cc1`, the result in assay [1], in assay [2] and in assay [3] was inactive.
On to `CC(C)/C=N/NC(=O)c1ccc(O)cc1`, for which the outcome in assay [1], in assay [2] and in assay [3] was inactive.
Consider `CC(C)CNC(=O)c1ccc(O)cc1`, for which the outcome (in assay [1]; in the assay on HeLa [4]; in assay [2]; in assay [3]) was inactive.
In the case of `CCCNC(=O)c1ccc(O)cc1`, the result in assay [1], in assay [2] and in assay [3] was inactive.
As for `CCC(C)/C=N/NC(=O)c1ccc(O)cc1` (configuration not stated), the result in assay [1], in assay [2] and in assay [3] was inactive.
Take `C=C(/C=N/NC(=O)c1ccc(O)cc1)CC`: the outcome in assay [1], in assay [2] and in assay [3] was inactive.
On to `CCCCNC(=O)c1ccc(O)cc1`, for which the result in assay [1], in assay [2] and in assay [3] was inactive.
On to `CC(C)c1ccc(/C=N/NC(=O)c2ccc(O)cc2)cc1`, for which, in the assay with HeLa [5], the outcome was inactive.
As to `C=CCC/C=N/NC(=O)c1ccc(O)cc1`, the outcome in assay [1], in assay [2] and in assay [3] was inactive.
Regarding `CC(C)CCNC(=O)c1ccc(O)cc1`, the result in assay [1], in assay [2] and in assay [3] was inactive.
For the compound `CCC(C)C(C)/C=N/NC(=O)c1ccc(O)cc1` (configuration not stated), the result in assay [1], in assay [2] and in assay [3] was inactive.
Regarding `CC(C)(C)CNC(=O)c1ccc(O)cc1`, the result in assay [1], in assay [2] and in assay [3] was inactive.
In the case of `CC(C)NC(=O)c1ccc(O)cc1`, the outcome in assay [1], in assay [2] and in assay [3] was inactive.
For `CN(C)CCc1c[nH]c2ccc(-c3cccc4ccccc34)cc12`, in the assay on HeLa [4], the outcome was inactive.
Regarding `C=C(C)CNC(=O)c1ccc(O)cc1`, the outcome in assay [1], in assay [2] and in assay [3] was inactive.
Consider `CCCCC/C=N/NC(=O)c1ccc(O)cc1`, for which the outcome in assay [1], in assay [2] and in assay [3] was inactive.
Turning to `NC(=O)c1ccc(O)cc1`, the result in assay [1], in assay [2] and in assay [3] was inactive.
As for `CC/C=N/NC(=O)c1ccc(O)cc1`, the outcome in assay [1], in assay [2] and in assay [3] was inactive.
As for `CCCCCNC(=O)c1ccc(O)cc1`, the result in assay [1], in assay [2] and in assay [3] was inactive.
